For experiment [1], the target named is DNA topoisomerase 2-alpha (Homo sapiens) (UniProt P11388). As to the kind of experiment: Inhibition of human DNA topoisomerase-2alpha at 100 uM using supercoiled pBR322 DNA as substrate after 30 mins by ethidium bromide staining based agarose gel electrophoresis relative to control. A digest of the protocol:
(§1)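 Human topo IIα, 1 unit set by full relaxation of pBR322, with 100 ng pBR322 for 30 min in 10 mM Tris-HCl pH 7.9, 50 mM NaCl, 5 mM MgCl2, 1 mM EDTA and BSA. Stop was with EDTA. Screening was at 100 µM, with retest at 20 µM if inhibition exceeded 30%. Gel was 1% agarose at 25 V for 4 h in TAE, stained with ethidium bromide. Mean ± S.D. from three experiments in triplicate.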

Experiment [2] deals with T1, DNA topoisomerase 1 (Homo sapiens) (UniProt P11387).
T1 sequence (whole entry): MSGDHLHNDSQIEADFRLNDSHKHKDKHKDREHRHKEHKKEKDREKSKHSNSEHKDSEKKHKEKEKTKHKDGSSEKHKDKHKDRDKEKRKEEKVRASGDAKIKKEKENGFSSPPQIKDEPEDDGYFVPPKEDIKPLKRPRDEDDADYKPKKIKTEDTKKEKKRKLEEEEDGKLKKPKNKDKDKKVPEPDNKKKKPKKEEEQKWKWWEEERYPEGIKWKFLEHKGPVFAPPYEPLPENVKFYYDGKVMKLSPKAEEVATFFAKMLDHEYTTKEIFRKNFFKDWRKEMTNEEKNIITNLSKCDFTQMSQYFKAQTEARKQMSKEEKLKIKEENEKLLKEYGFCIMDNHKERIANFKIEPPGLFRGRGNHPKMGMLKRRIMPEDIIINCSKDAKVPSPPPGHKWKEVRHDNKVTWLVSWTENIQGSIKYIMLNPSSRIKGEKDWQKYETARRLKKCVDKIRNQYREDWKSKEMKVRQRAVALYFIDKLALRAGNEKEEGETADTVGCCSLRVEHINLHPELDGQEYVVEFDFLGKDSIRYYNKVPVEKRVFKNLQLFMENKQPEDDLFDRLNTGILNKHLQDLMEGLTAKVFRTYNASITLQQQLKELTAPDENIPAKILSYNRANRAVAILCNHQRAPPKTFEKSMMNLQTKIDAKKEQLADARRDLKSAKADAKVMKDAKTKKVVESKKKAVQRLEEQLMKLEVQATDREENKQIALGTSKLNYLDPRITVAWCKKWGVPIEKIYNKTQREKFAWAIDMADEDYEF
As to the kind of experiment: Inhibition of human DNA topoisomerase-1 at 100 uM using supercoiled pBR322 DNA as substrate after 30 mins by ethidium bromide staining based agarose gel electrophoresis relative to control. A digest of the protocol: (§2)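 Recombinant human topo I, 1 unit (the amount that fully relaxes supercoiled pBR322), with 100 ng pBR322 DNA at 37 °C for 30 min in 10 mM Tris-HCl pH 7.9, 150 mM NaCl, 0.1% BSA. Compounds were screened at 100 µM, and those above 30% inhibition were retested at 20 µM. Products ran on 1% agarose at 15 V for 7 h in TAE with ethidium bromide staining. Mean ± S.D. from three experiments in triplicate.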

Experiment [3] can be described thus: Antiproliferative activity against human HeLa cells after 72 hrs by CCK8 assay. It is filed as functional, cell-based. A digest of the protocol: (§3)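 Cells seeded at 2–4 × 10^4 per well, grown overnight in medium with 10% FBS at 37 °C and 5% CO2. After 4 h FBS starvation they were exposed to graded compound concentrations for 72 h. CCK-8 was added for a further 4 h and absorbance read at 450 nm. IC50 came from a four-parameter logistic fit.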
Background: Formazan colour is commonly taken as a measure of viable cells.

A short description of experiment [4]: Antiproliferative activity against human HCT15 cells after 72 hrs by CCK8 assay. It is filed as functional, cell-based. Particulars: HCT-15, 72 h. A digest of the protocol:
as §3

Experiment [5] deals with DNA topoisomerase 2-alpha (Homo sapiens) (UniProt P11388). Kind of experiment: Inhibition of human DNA topoisomerase-2alpha at 20 uM using supercoiled pBR322 DNA as substrate after 30 mins by ethidium bromide staining based agarose gel electrophoresis relative to control. The essentials:
as §1

The nature of experiment [6]: Antiproliferative activity against human T47D cells after 72 hrs by CCK8 assay. The format is functional, cell-based. A digest of the protocol:
as §3

Experiment [7] is described as follows: Antiproliferative activity against human DU145 cells after 72 hrs by CCK8 assay. Particulars: DU-145, 72 h. It is filed as functional, cell-based. The essentials: as §3
Experiment [8] concerns the target T1, DNA topoisomerase 1 (Homo sapiens). As to the kind of experiment: Inhibition of human DNA topoisomerase-1 at 20 uM using supercoiled pBR322 DNA as substrate after 30 mins by ethidium bromide staining based agarose gel electrophoresis relative to control. A digest of the protocol: as §2

Usually inhibition stands for the change of the read-out against control, counted positive when it falls. A high value points to a strong effect. What is called IC50 is the midpoint of a concentration-inhibition curve.

Sequence of DNA topoisomerase 2-alpha (Homo sapiens) (P11388 whole entry): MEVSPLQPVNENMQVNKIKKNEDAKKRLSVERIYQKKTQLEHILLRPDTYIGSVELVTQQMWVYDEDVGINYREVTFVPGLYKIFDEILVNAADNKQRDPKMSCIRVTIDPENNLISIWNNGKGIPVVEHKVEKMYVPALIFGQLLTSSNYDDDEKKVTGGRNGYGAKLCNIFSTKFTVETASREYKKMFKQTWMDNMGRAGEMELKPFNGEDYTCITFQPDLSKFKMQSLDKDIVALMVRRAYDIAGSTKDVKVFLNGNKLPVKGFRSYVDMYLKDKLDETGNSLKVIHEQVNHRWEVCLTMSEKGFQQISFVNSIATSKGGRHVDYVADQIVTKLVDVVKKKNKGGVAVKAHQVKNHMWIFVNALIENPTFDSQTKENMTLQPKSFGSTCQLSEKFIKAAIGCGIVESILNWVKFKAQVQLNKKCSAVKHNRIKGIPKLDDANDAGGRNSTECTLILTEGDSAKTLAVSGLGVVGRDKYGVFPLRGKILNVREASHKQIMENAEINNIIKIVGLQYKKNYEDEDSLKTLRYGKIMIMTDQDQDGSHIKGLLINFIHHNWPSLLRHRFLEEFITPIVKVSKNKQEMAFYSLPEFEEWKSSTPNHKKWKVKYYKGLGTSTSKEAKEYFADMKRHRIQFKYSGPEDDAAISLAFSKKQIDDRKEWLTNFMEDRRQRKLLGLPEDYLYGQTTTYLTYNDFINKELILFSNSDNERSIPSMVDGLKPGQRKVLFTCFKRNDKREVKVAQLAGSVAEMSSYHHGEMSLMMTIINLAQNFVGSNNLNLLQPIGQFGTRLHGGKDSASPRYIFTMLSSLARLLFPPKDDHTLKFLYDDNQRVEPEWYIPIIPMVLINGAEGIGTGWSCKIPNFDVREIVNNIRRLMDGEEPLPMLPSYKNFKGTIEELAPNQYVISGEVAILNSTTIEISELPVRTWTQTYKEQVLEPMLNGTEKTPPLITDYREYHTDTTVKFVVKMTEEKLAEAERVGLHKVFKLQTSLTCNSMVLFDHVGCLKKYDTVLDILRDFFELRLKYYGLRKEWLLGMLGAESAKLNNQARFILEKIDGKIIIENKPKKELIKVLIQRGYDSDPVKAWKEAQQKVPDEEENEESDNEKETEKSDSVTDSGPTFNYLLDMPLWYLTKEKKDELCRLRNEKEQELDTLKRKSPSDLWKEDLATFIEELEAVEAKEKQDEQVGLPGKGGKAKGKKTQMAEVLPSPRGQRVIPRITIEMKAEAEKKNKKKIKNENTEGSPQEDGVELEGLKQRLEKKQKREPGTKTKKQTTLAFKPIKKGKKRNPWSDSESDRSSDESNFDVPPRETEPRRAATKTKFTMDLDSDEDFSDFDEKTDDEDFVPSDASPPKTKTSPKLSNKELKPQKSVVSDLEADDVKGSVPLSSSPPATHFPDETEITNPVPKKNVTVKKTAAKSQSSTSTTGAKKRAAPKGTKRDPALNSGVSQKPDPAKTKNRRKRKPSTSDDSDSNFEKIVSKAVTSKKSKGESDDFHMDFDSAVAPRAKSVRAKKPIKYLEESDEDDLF

For the molecule `Oc1ccccc1-c1cc(-c2ccncc2)nc2c1Cc1ccccc1-2`, the inhibition came to 75.2% in experiment [1], 0% in experiment [2] and 0.9% in experiment [5]. Besides, the IC50 in experiment [3] was 5.78 µM; in experiment [4], 2.18 µM; in experiment [6] it was 2.44 µM; in experiment [7], 4.7 µM.
For the molecule `c1ccc(-c2cc(-c3ccncc3)nc3c2Cc2ccccc2-3)cc1`, the inhibition in experiment [1] was found to be 2.3%; in experiment [2], 0%. The IC50 in experiment [3] was over 50 µM; in experiment [4] it was 16.4 µM; in experiment [6], over 50 µM; in experiment [7], over 50 µM.
Regarding `Oc1ccc(-c2cc(-c3ccsc3)nc3c2Cc2ccccc2-3)cc1`, the inhibition in experiment [1] came out at 74.8%; in experiment [2] it was 45.5%; in experiment [5], 65.9%; in experiment [8], 2.5%. In addition, the IC50 in experiment [3] was found to be 4.9 µM; in experiment [4] it was 2.45 µM; in experiment [6], 4.52 µM; in experiment [7] it was 3.35 µM.
Consider `Oc1cccc(-c2cc(-c3ccncc3)nc3c2Cc2ccccc2-3)c1`, for which the inhibition in experiment [1] is 49.5%; in experiment [2], 1.3%. In addition, the IC50 in experiment [3] is 2.41 µM; in experiment [4] it was 1.94 µM; in experiment [6] it was 1.05 µM; in experiment [7], 4.36 µM.
On to `Oc1ccc(-c2cc(-c3ccccn3)nc3c2Cc2ccccc2-3)cc1`, for which the inhibition in experiment [1] stood at 14.8%; in experiment [2], 0%. In addition, the IC50 in experiment [3], in experiment [4], in experiment [6] and in experiment [7] was over 50 µM in each case.
With `Oc1ccccc1-c1cc(-c2ccccn2)nc2c1Cc1ccccc1-2`, the inhibition in experiment [1] was 15.2%; in experiment [2] it was 0.5%. The IC50 in experiment [3] was over 50 µM; in experiment [4] it was over 50 µM; in experiment [6], 29.6 µM; in experiment [7] it was over 50 µM.
On to `Oc1ccccc1-c1cc(-c2cccnc2)nc2c1Cc1ccccc1-2`, for which the inhibition came out at 65.5% in experiment [1], 0% in experiment [2] and 10.5% in experiment [5]. Moreover, the IC50 worked out at 7.8 µM in experiment [3], 3.52 µM in experiment [4], 5.15 µM in experiment [6] and 7.46 µM in experiment [7].
As for `c1ccc(-c2cc(-c3ccco3)nc3c2Cc2ccccc2-3)cc1`, the values for the inhibition in experiment [1], in experiment [2] and in experiment [5] were 41.3%, 18.7% and 5.7%, respectively. In addition, the IC50 in experiment [3] was 16.6 µM; in experiment [4] it was over 50 µM; in experiment [7], 7.74 µM.
In the case of `Oc1ccccc1-c1cc(-c2ccco2)nc2c1Cc1ccccc1-2`, the inhibition stood at 58.7% in experiment [1], 62.4% in experiment [2], 20% in experiment [5] and 27.1% in experiment [8]. For the same molecule, the IC50 in experiment [3], in experiment [4], in experiment [6] and in experiment [7] was over 50 µM in each case.
Take `Oc1ccccc1-c1cc(-c2ccsc2)nc2c1Cc1ccccc1-2`: the inhibition in experiment [1] came to 50.2%; in experiment [2], 12.8%; in experiment [5], 4.9%. Moreover, the IC50 in experiment [3], in experiment [4], in experiment [6] and in experiment [7] was over 50 µM throughout.
`Oc1ccc(-c2cc(-c3ccoc3)nc3c2Cc2ccccc2-3)cc1`: the results for the inhibition in experiment [1], in experiment [2] and in experiment [5] were 61.4%, 1.4% and 28%, respectively. The IC50 is 5.21 µM in experiment [3], 1.83 µM in experiment [4], 2.6 µM in experiment [6] and 6.01 µM in experiment [7].
Turning to `Oc1cccc(-c2cc(-c3ccoc3)nc3c2Cc2ccccc2-3)c1`, the inhibition in experiment [1] is 82.2%; in experiment [2], 4.5%; in experiment [5], 29.6%. Moreover, the IC50 in experiment [3] is 4.48 µM; in experiment [4], 1.24 µM; in experiment [6], 2.91 µM; in experiment [7] it was 1.51 µM.
For `Oc1ccc(-c2cc(-c3cccnc3)nc3c2Cc2ccccc2-3)cc1`, the inhibition in experiment [1] was 4%; in experiment [2], 0%. The IC50 in experiment [3], in experiment [4], in experiment [6] and in experiment [7] was over 50 µM throughout.
Consider `Oc1cccc(-c2cc(-c3ccsc3)nc3c2Cc2ccccc2-3)c1`, for which the inhibition amounted to 75.5% in experiment [1], 33.1% in experiment [2], 22% in experiment [5] and 0% in experiment [8]. For the same molecule, the IC50 was 1.74 µM in experiment [3], 2.49 µM in experiment [4], 1.52 µM in experiment [6] and 3.12 µM in experiment [7].
In the case of `Oc1ccc(-c2cc(-c3ccncc3)nc3c2Cc2ccccc2-3)cc1`, the figures for the inhibition in experiment [1] and in experiment [2] were 1.14% and 0%, respectively. Moreover, the IC50 in experiment [3], in experiment [4], in experiment [6] and in experiment [7] was over 50 µM in each case.
Consider `c1ccc(-c2cc(-c3cccs3)nc3c2Cc2ccccc2-3)cc1`, for which the inhibition came out at 5.8% in experiment [1], 56% in experiment [2] and 0% in experiment [8]. Besides, the half-inhibitory concentration (IC50) in experiment [3], in experiment [4] and in experiment [7] was over 50 µM in each case.
Turning to `c1ccc(-c2cc(-c3ccoc3)nc3c2Cc2ccccc2-3)cc1`, the inhibition stood at 3.9% in experiment [1] and 6.4% in experiment [2]. Moreover, the IC50 in experiment [3] was found to be 10.8 µM; in experiment [4], 7.05 µM; in experiment [6], 17.4 µM; in experiment [7], 1.09 µM.
On to `c1ccc(-c2cc(-c3ccsc3)nc3c2Cc2ccccc2-3)cc1`, for which the inhibition in experiment [1] worked out at 0.5%; in experiment [2], 72.5%; in experiment [8] it was 0%. Moreover, the IC50 in experiment [3], in experiment [4] and in experiment [7] was over 50 µM each time.
For `Oc1ccccc1-c1cc(-c2ccoc2)nc2c1Cc1ccccc1-2`, the inhibition in experiment [1] came out at 1.8%; in experiment [2], 0.4%. Also, the IC50 in experiment [3], in experiment [4], in experiment [6] and in experiment [7] was over 50 µM in each case.
Consider `Oc1cccc(-c2cc(-c3ccco3)nc3c2Cc2ccccc2-3)c1`, for which the values for the inhibition in experiment [1], in experiment [2] and in experiment [5] were 77.5%, 28.9% and 36.9%, respectively. The IC50 in experiment [3] stood at 6.27 µM; in experiment [4], 1.58 µM; in experiment [6], 1.07 µM; in experiment [7], 3.75 µM.
`c1ccc(-c2cc(-c3ccccn3)nc3c2Cc2ccccc2-3)cc1`: the inhibition in experiment [1] is 0%; in experiment [2], 12.3%.
On to `Oc1cccc(-c2cc(-c3ccccn3)nc3c2Cc2ccccc2-3)c1`, for which the inhibition in experiment [1] turned out to be 3.5%; in experiment [2] it was 2.4%. Moreover, the IC50 in experiment [3], in experiment [4], in experiment [6] and in experiment [7] was over 50 µM each time.
Take `Oc1cccc(-c2cc(-c3cccnc3)nc3c2Cc2ccccc2-3)c1`: the inhibition in experiment [1] worked out at 18.5%; in experiment [2], 1.5%. Further, the IC50 in experiment [3] stood at 5.19 µM; in experiment [4], 1.87 µM; in experiment [6], 1.17 µM; in experiment [7], 2.8 µM.

These data come from ChEMBL document CHEMBL3877249, “Novel 2-aryl-4-(4'-hydroxyphenyl)-5H-indeno[1,2-b]pyridines as potent DNA non-intercalative topoisomerase catalytic inhibitors” (Eur J Med Chem, 2017).
